We go through 8 molecules from ChEMBL document CHEMBL3045565, “Microwave synthesis, characterization and bio-efficacy evaluation of novel chalcone based 6-carbethoxy-2-cyclohexen-1-one and 2H-indazol-3-ol derivatives” (Eur J Med Chem, 2013).

≈ marks a conversion by molar mass, not a printed value.

Holding throughout (format): functional
Test [1] deals with Radical scavenging activity. Put plainly: Antioxidant activity assessed as DPPH free radical scavenging activity at 10 ug/mL after 20 min by UV-Vis spectrophotometric analysis. Summed up: (§1)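 DPPH radical scavenging: samples were held at room temperature for 20 min in the dark, and absorbance was read at 517 nm. The control contained DMSO without compound, and methanol was used for baseline correction. Scavenging percentage was calculated from the absorbances.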
A general note: Loss of DPPH colour is used to gauge radical scavenging.

Test [2] deals with Rhizoctonia solani. The test is described as follows: Antifungal activity against Rhizoctonia solani ITCC 5563 by food poisoning method. Summed up:
(§2)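 Poisoned food technique on PDA at several concentrations. A 5 mm mycelial plug from the growing edge of a 2-week-old colony was placed inoculum-side down at the plate centre. Plates incubated at 27 °C until control growth was nearly complete. Colony diameter measured, percent inhibition calculated against control, LC50 derived. Four replicates per treatment.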

Test [3] relates to Bacillus pumilus. The test is described as follows: Antibacterial activity against Bacillus pumilus MTCC 2466 assessed as growth inhibition at 100 ug/disk after 24 hr by disk diffusion method. The conditions noted are these: MTCC 2466, 24 h, read-out: DIZ. Summed up: (§3)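 Disk diffusion on nutrient agar. Strains kept on NA slants at 37 °C and subcultured in nutrient broth before testing. A log-phase culture was spread on solidified medium, and sterile disks were loaded with compound from DMSO stock. DMSO served as control, with commercial antibiotics for reference. Plates ran 24 h at 37 °C, and inhibition zones (mm) were read in quadruplicate.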
(In agar diffusion tests the substance spreads into inoculated agar from a disc or well.)

In test [4] the test system is Radical scavenging activity. Put plainly: Antioxidant activity assessed as DPPH free radical scavenging activity at 400 ug/mL after 20 min by UV-Vis spectrophotometric analysis. Summed up: as §1
Test [5] relates to Radical scavenging activity. The test is described as follows: Antioxidant activity assessed as DPPH free radical scavenging activity at 80 ug/mL after 20 min by UV-Vis spectrophotometric analysis. Summed up: as §1
The subject of test [6] is Staphylococcus aureus. The test is described as follows: Antibacterial activity against Staphylococcus aureus MTCC 3160 assessed as growth inhibition at 100 ug/disk after 24 hr by disk diffusion method. The conditions noted are these: MTCC 3160, 24 h, read-out: DIZ. A digest of the protocol: as §3
Test [7] concerns Dickeya chrysanthemi. The test is described as follows: Antibacterial activity against Erwinia chrysanthemi ITCC B-40 assessed as as growth inhibition at 100 ug/disk after 24 hr by disk diffusion method. The following applies: ITCC B-40, 24 h, read-out: DIZ. Summed up: as §3
The subject of test [8] is Xanthomonas oryzae. The test is described as follows: Antibacterial activity against Xanthomonas oryzae ITCC B-47 assessed as as growth inhibition at 100 ug/disk after 24 hr by disk diffusion method. The following applies: ITCC B-47, 24 h, read-out: DIZ.
Test [9] has as its system Radical scavenging activity. The test is described as follows: Antioxidant activity assessed as DPPH free radical scavenging activity at 60 ug/mL after 20 min by UV-Vis spectrophotometric analysis. A digest of the protocol: as §1
In test [10] the test system is Bacillus thuringiensis. Put plainly: Antibacterial activity against Bacillus thuringiensis MTCC 6941 assessed as growth inhibition at 100 ug/disk after 24 hr by disk diffusion method. The conditions noted are these: MTCC 6941, 24 h, read-out: DIZ. A digest of the protocol: as §3
The subject of test [11] is Radical scavenging activity. Put plainly: Antioxidant activity assessed as DPPH free radical scavenging activity at 40 ug/mL after 20 min by UV-Vis spectrophotometric analysis. A digest of the protocol:
as §1

For test [12], the system named is Radical scavenging activity. Put plainly: Antioxidant activity assessed as DPPH free radical scavenging activity at 500 ug/mL after 20 min by UV-Vis spectrophotometric analysis. Summed up: as §1
The subject of test [13] is Athelia rolfsii. The test is described as follows: Antifungal activity against Athelia rolfsii ITCC 6181 by food poisoning method. The following applies: Agroathelia rolfsii. Summed up: as §2
Test [14] relates to Radical scavenging activity. The test is described as follows: Antioxidant activity assessed as DPPH free radical scavenging activity at 100 ug/mL after 20 min by UV-Vis spectrophotometric analysis. A digest of the protocol: as §1
In test [15] the test system is Pseudomonas aeruginosa. The test is described as follows: Antibacterial activity against Pseudomonas aeruginosa MTCC 2581 assessed as growth inhibition at 100 ug/disk after 24 hr by disk diffusion method. The conditions noted are these: MTCC 2581, 24 h, read-out: DIZ. Summed up: as §3
In test [16] the test system is Radical scavenging activity. Put plainly: Antioxidant activity assessed as DPPH free radical scavenging activity at 300 ug/mL after 20 min by UV-Vis spectrophotometric analysis. A digest of the protocol:
as §1

Test [17] deals with Radical scavenging activity. Put plainly: Antioxidant activity assessed as DPPH free radical scavenging activity at 20 ug/mL after 20 min by UV-Vis spectrophotometric analysis. Summed up:
as §1

Test [18] concerns Klebsiella pneumoniae. Put plainly: Antibacterial activity against Klebsiella pneumoniae MTCC 7028 assessed as growth inhibition at 100 ug/disk after 24 hr by disk diffusion method. The conditions noted are these: MTCC 7028, 24 h, read-out: DIZ. A digest of the protocol: as §3
Test [19] has as its system Radical scavenging activity. Put plainly: Antioxidant activity assessed as DPPH free radical scavenging activity after 20 min by UV-Vis spectrophotometric analysis. Also on record: concentration or dose not given beside the values. Summed up:
as §1

In test [20] the test system is Radical scavenging activity. Put plainly: Antioxidant activity assessed as DPPH free radical scavenging activity at 200 ug/mL after 20 min by UV-Vis spectrophotometric analysis. A digest of the protocol: as §1

As usually defined, the LC50 is the concentration lethal to half of the exposed cells or organisms. The term IC50 denotes the point on the concentration scale where inhibition reaches its midpoint. As for `COc1ccc(C2CC(c3ccc(Cl)c(Cl)c3)=Cc3n[nH]c(O)c32)cc1` (stereo unspecified), the Activity in [1] was 17.6%; in [4] it was 91.3%; in test [5] it was 90.4%; in [9], 86.1%; in test [11] it was 48.6%; in [12], 91.3%. Besides, the Activity stood at 91.1% in test [14]; 90.7% in [16]; 31% in [17]; 48.5% in [19]; 91.5% in test [20]. For the same molecule, the LC50 in test [2] is 776 µg/mL (≈ 2000 µM); in test [13], 1030 µg/mL (≈ 2660 µM). Also, the zone of inhibition at 100 µg/disc in [3], in test [6], in test [7], in test [8], in test [10] and in test [15] was 0 mm each time. For the same molecule, in [18], the zone of inhibition at 100 µg/disc was determined as 0 mm. Besides, the half-inhibitory concentration (IC50) in test [19] amounted to 40.98 µg/mL (≈ 106 µM).
As to `COc1ccc(C2CC(c3ccc(OC)c(OC)c3)=Cc3n[nH]c(O)c32)cc1` (stereo unspecified), the Activity in test [1] is 3.5%; in test [4], 82.6%; in test [5] it was 31.1%; in [9], 26.3%; in test [11] it was 12.8%; in [12] it was 82.6%. The Activity in test [14] came to 36.5%; in [16], 75.3%; in test [17], 5.3%; in test [19], 12.8%; in test [20] it was 58.8%. Also, the LC50 stood at 611 µg/mL (≈ 1610 µM) in test [2] and 894 µg/mL (≈ 2360 µM) in [13]. The zone of inhibition at 100 µg/disc in [3], in [6], in test [7], in test [8], in test [10] and in test [15] was 0 mm in each case. The zone of inhibition at 100 µg/disc in test [18] was found to be 0 mm. In addition, the IC50 in [19] was determined as 146.68 µg/mL (≈ 388 µM).
For the molecule `Oc1[nH]nc2c1C(c1ccccc1)CC(c1ccccc1)=C2` (stereo unspecified), the Activity in test [1] came to 9.1%; in test [4], 89.1%; in test [5], 67.3%; in test [9], 62.5%; in [11] it was 40.3%; in test [12], 89.2%. Moreover, the Activity in test [14] was 73.3%; in test [16] it was 89%; in test [17], 10.9%; in test [19], 40.3%; in [20] it was 90.6%. In addition, the LC50 in test [2] was 802 µg/mL (≈ 2780 µM); in test [13], 873 µg/mL (≈ 3030 µM). Also, the zone of inhibition at 100 µg/disc in test [3], in test [6], in [7], in [8], in test [10] and in test [15] was 0 mm in each case. The zone of inhibition at 100 µg/disc in test [18] worked out at 10 mm. In addition, in test [19], the concentration for half-maximal inhibition (IC50) was 58.28 µg/mL (≈ 202 µM).
On to `COc1ccc(C2CC(c3ccc(C)cc3)=Cc3n[nH]c(O)c32)cc1OC` (stereo unspecified), for which the Activity is 15% in test [1]; 91.7% in test [4]; 80.3% in [5]; 78.5% in test [9]; 62.6% in test [11]; 91% in test [12]. Further, the Activity in test [14] is 81.8%; in test [16], 91.6%; in [17] it was 25.9%; in [19], 62.6%; in test [20], 91.4%. Besides, the median lethal concentration (LC50) amounted to 861 µg/mL (≈ 2380 µM) in test [2] and 939 µg/mL (≈ 2590 µM) in [13]. Besides, the zone of inhibition at 100 µg/disc in [3], in test [6], in test [7], in test [8], in test [10] and in test [15] was 0 mm each time. Besides, the zone of inhibition at 100 µg/disc in [18] came to 0 mm. For the same molecule, the IC50 in [19] was found to be 33.12 µg/mL (≈ 91.4 µM).
For the molecule `O=[N+]([O-])c1ccc(C2=Cc3n[nH]c(O)c3C(c3ccc4c(c3)OCO4)C2)cc1` (stereo unspecified), the Activity in [1] amounted to 5.3%; in test [4] it was 87.3%; in [5], 44.5%; in [9], 38.4%; in test [11] it was 19.8%; in test [12], 87.3%. The Activity in [14] was found to be 50.7%; in [16] it was 87.9%; in test [17], 5.8%; in [19], 19.8%; in test [20] it was 83.4%. Also, the LC50 in test [2] came to 931 µg/mL (≈ 2470 µM); in test [13] it was 963 µg/mL (≈ 2550 µM). The zone of inhibition at 100 µg/disc in test [3], in test [6], in [7], in [8], in test [10] and in [15] was 0 mm in each case. For the same molecule, in test [18], the zone of inhibition at 100 µg/disc was found to be 0 mm. In test [19], the concentration for half-maximal inhibition (IC50) came out at 95.82 µg/mL (≈ 254 µM).
As to `Cc1ccc(C2=Cc3n[nH]c(O)c3C(c3ccc(C)cc3)C2)cc1` (stereo unspecified), the Activity in test [1] was found to be 3.4%; in [4], 84.8%; in [5], 34.9%; in test [9], 31.5%; in test [11], 18.2%; in test [12], 85.2%. The Activity in [14] came to 40.3%; in test [16] it was 80.5%; in test [17], 4.4%; in test [19] it was 18.1%; in test [20] it was 68.1%. In addition, the LC50 came out at 814 µg/mL (≈ 2570 µM) in [2] and 876 µg/mL (≈ 2770 µM) in [13]. Further, the zone of inhibition at 100 µg/disc is 0 mm in test [3]; 5 mm in test [6]; 0 mm in [7]; 0 mm in test [8]; 0 mm in test [10]; 10 mm in test [15]. Besides, the zone of inhibition at 100 µg/disc in test [18] amounted to 0 mm. For the same molecule, in test [19], the IC50 worked out at 123.54 µg/mL (≈ 390 µM).
For the molecule `CCOC(=O)C1C(=O)C=C(c2ccccc2)CC1c1ccccc1` (stereo unspecified), the values for the LC50 in [2] and in test [13] were 207 µg/mL (≈ 646 µM) and 304 µg/mL (≈ 949 µM), respectively. The zone of inhibition at 100 µg/disc in test [3], in test [6], in [7], in [8], in [10] and in test [15] was 0 mm throughout. Moreover, in [18], the zone of inhibition at 100 µg/disc turned out to be 10 mm. The Activity in test [19] was determined as 3.33%.
For `CCOC(=O)C1C(=O)C=C(c2ccc(F)cc2)CC1c1cccc([N+](=O)[O-])c1` (stereo unspecified), the LC50 in test [2] stood at 157 µg/mL (≈ 410 µM); in [13], 285 µg/mL (≈ 743 µM). The zone of inhibition at 100 µg/disc in test [3] is 0 mm; in test [6], 0 mm; in test [7], 10 mm; in test [8], 0 mm; in test [10] it was 0 mm; in test [15] it was 0 mm. For the same molecule, in [18], the zone of inhibition at 100 µg/disc was found to be 0 mm. Also, in test [19], the Activity was 4.23%.
